Laboratory results from ChEMBL document CHEMBL3813692, “Discovery of a Fluorinated Enigmol Analog with Enhanced in Vivo Pharmacokinetic and Anti-Tumor Properties” (ACS Med Chem Lett, 2016).
Calls of active or inactive are those of the source. The rule behind the calls is not given here.

What was measured:
[1] = Lipophilicity, log P of the compound; type: physicochemical; details: octanol/water
[2] = Cmax in pre-cannulated Sprague-Dawley rat at 2 mg/kg, iv after […] to 8 hrs by LC-MS/MS analysis; type: ADME, organism-based; parameters: dose 2 mg/kg, route intravenous; details: in vivo
Procedure, shortened: (§1)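 SD rats (n = 3–4 per group) received a single 2 mg/kg i.v. injection in PEG400/EtOH/Tween80/H2O (40:10:3:47). Plasma was sampled periodically and drug was quantified by LC-MS/MS. t1/2, Cl, Cmax and AUC were reported as mean ± SEM.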

PC-3 [3] = assay: Antitumor activity against human PC3 cells xenografted in athymic NCr-nu/nu mouse assessed as tumor growth inhibition at 10 mg/kg, qd administered via oral gavage measured every 2 to 3 days; type: functional, organism-based
Procedure, shortened: (§2)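 Nude mice with palpable subcutaneous PC-3 tumors (n = 9–11 per group) were dosed once daily by oral gavage. Study 1 used 3 or 10 mg/kg in 95:5 olive oil/EtOH vehicle; study 2 used 10 or 30 mg/kg in 95:5 PEG400/Tween80 vehicle. Tumor volume and body weight were measured periodically. Tumor growth was analysed by a repeated-measures linear mixed model with autoregressive covariance; weight change by one-way ANOVA with Sidak's test.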

[4] = Drug uptake in pre-cannulated Sprague-Dawley rat lung at 10 mg/kg administered via oral gavage after 24 hrs by LC-MS/MS analysis; type: ADME, organism-based; details: read-out: Drug uptake
Procedure, shortened: (§3)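 After one 10 mg/kg oral gavage to SD rats (n = 4 per group), red blood cells, brain, lung, liver, kidney and prostate were harvested at 24 h. Drug levels were quantified by LC-MS/MS.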

Plasma [5] = assay: Drug uptake in pre-cannulated Sprague-Dawley rat plasma at 10 mg/kg administered via oral gavage after 1 hr by LC-MS/MS analysis; type: ADME, organism-based; details: in vivo
Procedure, shortened: (§4)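 A single 10 mg/kg oral gavage was given to SD rats (n = 4 per group). Vehicle was 90:10 olive oil/EtOH or 95:5 PEG400/Tween80, depending on the analog. Plasma was collected periodically and drug was measured by LC-MS/MS; data are mean ± SEM.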

LNCaP = assay: Cytotoxicity against human LNCAP cells assessed as reduction in cell viability after 24 hrs by WST-1 assay; type: functional, cell-based
Procedure, shortened: (§5)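 Cells were exposed to compound for 24 h (n = 3–4), and viability was read as mitochondrial activity by WST-1. IC50 and IC90 were derived from concentration–response curves and reported as mean ± SEM.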

[6] = Oral bioavailability in pre-cannulated Sprague-Dawley rat at 10 mg/kg administered via gavage after 0.5 to 24 hrs by LC-MS/MS analysis; type: ADME, organism-based; details: in vivo
[7] = Cmax in pre-cannulated Sprague-Dawley rat at 10 mg/kg administered via oral gavage after 0.5 to 24 hrs by LC-MS/MS analysis; type: ADME, organism-based; parameters: dose 10 mg/kg, route oral; details: in vivo; procedure, shortened: as §4
[8] = Drug uptake in pre-cannulated Sprague-Dawley rat brain at 10 mg/kg administered via oral gavage after 24 hrs by LC-MS/MS analysis; type: ADME, organism-based; details: read-out: Drug uptake; procedure, shortened: as §3
PC-3 [9] = assay: Antitumor activity against human PC3 cells xenografted in athymic NCr-nu/nu mouse assessed as tumor growth inhibition at 3 mg/kg, qd administered via oral gavage measured every 2 to 3 days; type: functional, organism-based; procedure, shortened: as §2
[10] = AUC(0 to t) in pre-cannulated Sprague-Dawley rat at 10 mg/kg administered via oral gavage after 0.5 to 24 hrs by LC-MS/MS analysis; type: ADME, organism-based; parameters: time upper 24 hr, time lower 0.5 hr, dose 10 mg/kg, route oral; details: in vivo; procedure, shortened: as §4
[11] = Drug uptake in pre-cannulated Sprague-Dawley rat kidney at 10 mg/kg administered via oral gavage after 24 hrs by LC-MS/MS analysis; type: ADME, organism-based; details: read-out: Drug uptake; procedure, shortened: as §3
[12] = Clearance in pre-cannulated Sprague-Dawley rat at 2 mg/kg, iv after […] to 8 hrs by LC-MS/MS analysis; type: ADME, organism-based; details: in vivo; procedure, shortened: as §1
[13] = Octanol-buffer partition co-efficient, log D of the compound at 100 uM at pH 7.4 by shake-flask method; type: physicochemical
[14] = Drug uptake in tumor of human PC3 cells xenografted in athymic NCr-nu/nu mouse at 3 mg/kg, qd administered via oral gavage measured 24 hrs post last dose by LC-MS/MS analysis; type: ADME, organism-based, Neoplasm, PC-3; details: read-out: Drug uptake
Procedure, shortened: (§6)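 Tumors were harvested at the end of daily oral-gavage xenograft studies in nude mice bearing PC-3 tumors (3, 10 or 30 mg/kg). Drug accumulation in tumor was measured by LC-MS/MS and reported as mean ± SEM.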

[15] = Drug uptake in tumor of human PC3 cells xenografted in athymic NCr-nu/nu mouse at 10 mg/kg, qd administered via oral gavage measured 24 hrs post last dose by LC-MS/MS analysis; type: ADME, organism-based, Neoplasm, PC-3; details: read-out: Drug uptake; procedure, shortened: as §6
[16] = Drug uptake in pre-cannulated Sprague-Dawley rat prostate gland at 10 mg/kg administered via oral gavage after 24 hrs by LC-MS/MS analysis; type: ADME, organism-based; details: read-out: Drug uptake; procedure, shortened: as §3
[17] = Terminal half-life in pre-cannulated Sprague-Dawley rat at 2 mg/kg, iv after […] to 8 hrs by LC-MS/MS analysis; type: ADME, organism-based; details: in vivo, read-out: beta t1/2 (converted); procedure, shortened: as §1
[18] = Tmax in pre-cannulated Sprague-Dawley rat at 10 mg/kg administered via oral gavage after 0.5 to 24 hrs by LC-MS/MS analysis; type: ADME, organism-based; details: in vivo; procedure, shortened: as §4
[19] = Cytotoxicity against human PC3 cells assessed as reduction in cell viability after 24 hrs by WST-1 assay; type: functional, cell-based; details: PC-3, 24 h; procedure, shortened: as §5
[20] = AUC(0 to t) in pre-cannulated Sprague-Dawley rat at 2 mg/kg, iv after […] to 8 hrs by LC-MS/MS analysis; type: ADME, organism-based; parameters: time upper 8 hr, dose 2 mg/kg, route intravenous; details: in vivo; procedure, shortened: as §1
Mus musculus [21] = assay: Toxicity in athymic NCr-nu/nu mouse xenografted with human PC3 cells assessed as change in body weight at 10 mg/kg administered via oral gavage measured every 2 to 3 days; type: organism-based, PC-3; details: in vivo; procedure, shortened: as §2
[22] = Terminal half-life in pre-cannulated Sprague-Dawley rat at 10 mg/kg administered via oral gavage after 0.5 to 24 hrs by LC-MS/MS analysis; type: ADME, organism-based; details: in vivo, read-out: beta t1/2 (converted); procedure, shortened: as §4
[23] = Drug uptake in pre-cannulated Sprague-Dawley rat liver at 10 mg/kg administered via oral gavage after 24 hrs by LC-MS/MS analysis; type: ADME, organism-based; details: read-out: Drug uptake; procedure, shortened: as §3
[24] = Tmax in pre-cannulated Sprague-Dawley rat at 2 mg/kg, iv after […] to 8 hrs by LC-MS/MS analysis; type: ADME, organism-based; details: in vivo; procedure, shortened: as §1
[25] = Drug uptake in pre-cannulated Sprague-Dawley rat RBC at 10 mg/kg administered via oral gavage after 24 hrs by LC-MS/MS analysis; type: ADME, organism-based, Erythrocyte; details: red blood cells, read-out: Drug uptake; procedure, shortened: as §3
Mus musculus [26] = assay: Toxicity in athymic NCr-nu/nu mouse xenografted with human PC3 cells assessed as change in body weight at 3 mg/kg administered via oral gavage measured every 2 to 3 days; type: organism-based, PC-3; details: in vivo; procedure, shortened: as §2
Mus musculus [27] = assay: Toxicity in athymic NCr-nu/nu mouse xenografted with human PC3 cells assessed as change in body weight at 30 mg/kg administered via oral gavage measured every 2 to 3 days; type: organism-based, PC-3; details: in vivo; procedure, shortened: as §2
[28] = Drug uptake in tumor of human PC3 cells xenografted in athymic NCr-nu/nu mouse at 30 mg/kg, qd administered via oral gavage measured 24 hrs post last dose by LC-MS/MS analysis; type: ADME, organism-based, Neoplasm, PC-3; details: read-out: Drug uptake; procedure, shortened: as §6
Plasma [29] = assay: Drug uptake in pre-cannulated Sprague-Dawley rat plasma at 10 mg/kg administered via oral gavage after 2 hrs by LC-MS/MS analysis; type: ADME, organism-based; details: in vivo; procedure, shortened: as §4

Row | Cmax [2] | concentration at 24 h [4] | bioavailability [6] | Cmax [7] | concentration at 24 h [8] | AUC(0-t) [10] | concentration at 24 h [11] | clearance [12] | logD at 100 µM [13] | concentration at 24 h [15] | concentration at 24 h [16] | half-life [17] | Tmax [18] | AUC(0-t) [20] | Structure (SMILES) | TGI (PC-3 [3]) | IC50 (LNCaP) | IC90 (LNCaP) | IC50 [19] | IC90 [19] | Activity (Mus musculus [21]) | also measured
1 | 1.68 µM | 18.7 µM | 68% | 0.193 µM | 6.01 µM | 2.34 µM·h | 4.74 µM | 136 mL/min/kg | 3.24 | 25.3 µM | 3.46 µM | 1.3 h | 12 h | 0.688 µM·h | C[C@H](N)[C@@H](O)C[C@@H](O)CCCCCCCCCCCCC(F)(F)F | inactive | 11.3 µM | 19.2 µM | 21.4 µM | 24.4 µM | 11.6% | Drug uptake (Plasma [5]): Not Active; TGI (PC-3 [9]): inactive; concentration at 24 h [14]: 3.23 µM; half-life [22]: 5.5 h; concentration at 24 h [23]: 1.94 µM; Tmax [24]: 4.8 min; concentration at 24 h [25]: 0.153 µM; Activity (Mus musculus [26]): Non-toxic
2 | 2.45 µM | 5.34 µM | 11% | 0.0846 µM | 3.25 µM | 0.832 µM·h | 1.35 µM | 76.2 mL/min/kg | 3.5 | 1.6 µM | 0.766 µM | 4 h | 8 h | 1.45 µM·h | CCCCCCCCCCCCC[C@H](O)C[C@H](O)[C@H](C)N [ENIGMOL] | Active | 11.7 µM | 19.6 µM | 12.1 µM | 14 µM | Non-toxic | Drug uptake (Plasma [5]): Not Active; TGI (PC-3 [9]): inactive; concentration at 24 h [14]: 1.05 µM; half-life [22]: 8.3 h; concentration at 24 h [23]: 1.06 µM; Tmax [24]: 4.8 min; concentration at 24 h [25]: 0.041 µM; Activity (Mus musculus [26]): Non-toxic

The remaining lines, values behind:

Row | Structure (SMILES) | Cmax [2] | concentration at 24 h [4] | bioavailability [6] | Cmax [7] | concentration at 24 h [8] | AUC(0-t) [10] | concentration at 24 h [11] | clearance [12] | logD at 100 µM [13] | concentration at 24 h [15] | concentration at 24 h [16] | half-life [17] | Tmax [18] | AUC(0-t) [20] | TGI (PC-3 [3]) | IC50 (LNCaP) | IC90 (LNCaP) | IC50 [19] | IC90 [19] | Activity (Mus musculus [21]) | also measured
3 | CCCCCC(O)C(F)(F)F (stereo not given) |  |  |  |  |  |  |  |  |  |  |  |  |  |  |  |  |  |  |  |  | logP [1]: 1.14
4 | OC(F)(F)CF |  |  |  |  |  |  |  |  |  |  |  |  |  |  |  |  |  |  |  |  | logP [1]: 0.36
5 | CCCCCCCCCCCCC(F)(F)[C@H](O)C[C@H](O)[C@H](C)N | 4.4 µM | 44.5 µM | 10% | 0.119 µM | 16.1 µM | 1.47 µM·h | 14.8 µM | 34 mL/min/kg | 1.73 | 23.6 µM | 6.94 µM | 5.7 h | 8 h | 2.91 µM·h | Active | 13.4 µM | 16.7 µM | 11.7 µM | 15.3 µM | Non-toxic | Activity (Mus musculus [27]): Non-toxic; concentration at 24 h [28]: 62 µM; Drug uptake (Plasma [29]): Not Active; half-life [22]: 9.9 h; concentration at 24 h [23]: 9.29 µM; Tmax [24]: 4.8 min; concentration at 24 h [25]: 0.936 µM
